In ChEMBL document CHEMBL1149434 (J Med Chem, 2006):
Activity calls are given as the source filed them. The rule behind the calls is not given here.

Assays:
[1] = tested on: RAW264.7; test: Ability to suppress the production of reactive oxygen intermediates by activated RAW 264.7 macrophages from BALB/c mice at 4 ug/ml; format: functional
Outline: (§1)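 RAW 264.7 cells were grown in DMEM with 5% FCS and LPS-activated (1 µg/mL, 24 h). Cells (5 × 10^5 in 0.5 mL) were incubated 24 h with cannabinoids dissolved in ethanol and diluted in Hanks. Luminol and zymosan were then added and chemiluminescence was read immediately. Mean ± SD of three pooled experiments.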

[2] = tested on: RAW264.7; test: Ability to suppress the production of reactive oxygen intermediates by activated RAW 264.7 macrophages from BALB/c mice at 8 ug/ml; format: functional, Mus musculus; outline: as §1
[3] = tested on: Peritoneal macrophage cell; test: Ability to suppress […] production by LPS-activated peritoneal macrophages form C57BL/6 mice at 4 ug/ml; format: functional, cell-based; conditions: Mus musculus
Outline: (§2)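 Elicited peritoneal macrophages were prepared as for TNF. They were exposed to ethanol-dissolved cannabinoids diluted in DMEM, plus LPS 1 µg/mL, for 24 h. Nitrite in 100 µL supernatant was mixed with an equal volume of Griess reagent for 10 min at room temperature and read at 550 nm. Values came from a nitrite standard curve. Mean ± SD of three pooled experiments.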

[4] = tested on: Peritoneal macrophage cell; test: Ability to suppress […] production by LPS-activated peritoneal macrophages form C57BL/6 mice at 8 ug/ml; format: functional, cell-based; conditions: Mus musculus; outline: as §2
[5] = tested on: Peritoneal macrophage cell; test: Ability to suppress TNFalpha production by LPS-activated peritoneal macrophages form C57BL/6 mice at 4 ug/ml; format: functional, cell-based; conditions: Mus musculus
[6] = tested on: Peritoneal macrophage cell; test: Ability to suppress TNFalpha production by LPS-activated peritoneal macrophages form C57BL/6 mice at 8 ug/ml; format: functional, Mus musculus
[7] = molecular target: Cannabinoid receptor 1 (Rattus norvegicus, UniProt P20272); test: Displacement of [3H]HU243 from CB1 receptor in Sabra rat brain
Sequence of Cannabinoid receptor 1 (P20272 whole entry): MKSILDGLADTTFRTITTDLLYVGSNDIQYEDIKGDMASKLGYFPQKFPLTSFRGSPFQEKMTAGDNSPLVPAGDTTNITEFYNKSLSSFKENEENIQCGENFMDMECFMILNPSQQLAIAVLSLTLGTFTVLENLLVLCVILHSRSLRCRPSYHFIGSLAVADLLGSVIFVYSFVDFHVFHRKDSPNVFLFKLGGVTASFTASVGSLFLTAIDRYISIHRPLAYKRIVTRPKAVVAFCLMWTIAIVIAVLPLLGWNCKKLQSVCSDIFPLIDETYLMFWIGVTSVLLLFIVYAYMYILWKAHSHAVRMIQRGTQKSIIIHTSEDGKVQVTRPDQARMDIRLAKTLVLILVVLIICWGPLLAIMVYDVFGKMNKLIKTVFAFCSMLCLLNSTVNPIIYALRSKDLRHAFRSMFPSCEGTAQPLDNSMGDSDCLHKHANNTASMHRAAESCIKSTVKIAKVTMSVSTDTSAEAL

[8] = tested on: Peritoneal macrophage cell; test: Ability to suppress […] production by LPS-activated peritoneal macrophages form C57BL/6 mice at 1 ug/ml; format: functional, cell-based; conditions: Mus musculus; outline: as §2

SMILES | Activity ([1]; Mus musculus) | Activity [2] [%] | Activity [3] | Activity [4] | Activity [5] | Activity [6] [%] | Ki [7] [nM] | Activity [8] | Activity ([6]; Mus musculus) | Activity ([2]; Mus musculus) | Activity [1] [%]
C=C(C)[C@@H]1CCC(C)=CC1c1c(O)cc(C(C)(C)CCCCCC)cc1O (some centres not stated) | Active | 60 | Active | Active | Active | 73 | > 10000 | – | – | – | –
C=C(C)[C@@H]1CCC(C)CC1c1c(O)cc(CCCCC)cc1O (some centres not stated) | – | – | Active | Active | – | – | – | – | – | – | –
CCCCCc1cc(O)c(C2CC(C)CC[C@H]2C(C)C)c(O)c1 (some centres not stated) | Active | – | Active | Active | Active | – | 145 | Active | – | – | –
CCCCCc1cc(O)c(C2C=C(C)CC[C@H]2C(C)C)c(O)c1 (some centres not stated) | Active | – | Active | Active | Active | – | > 1000 | – | – | – | –
CCCCCCC(C)(C)c1cc(O)c(C2CC(C)CC[C@H]2C(C)C)c(O)c1 (some centres not stated) | – | 25 | – | – | – | – | 17 | – | inactive | – | –
CCCCCCC(C)(C)c1cc(O)c(C2C=C(C)CC[C@H]2C(C)C)c(O)c1 (some centres not stated) | inactive | – | – | – | – | – | 124 | – | inactive | inactive | –
C=C(C)[C@@H]1CCC(C)=C[C@H]1c1c(O)cc(CCCCC)cc1O [CANNABIDIOL] | – | – | Active | Active | – | – | – | – | Active | Active | 12
